Laboratory results published in paper PMC8829933 (ACS Omega, 2022).

Key:
HIV-1 IN (WT) = HIV-1 IN (WT) (Human immunodeficiency virus type 1 group M subtype B, UniProt P12497); experiment: HTRF-based integration assay of IN catalytic activity; assay type: biochemical
Outline: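 Full-length HIV-1 IN and LEDGF/p75 cofactor (6xHis- and Flag-tagged, expressed in E. coli BL21(DE3)) catalyse integration of donor viral DNA, 5′-Cy5-labelled, into acceptor target DNA, 5′-biotinylated and bound by streptavidin-europium. The integration product is read as time-resolved FRET between the two fluorophores, with test compound present.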

HIV-1 IN A128T = HIV-1 IN A128T (Human immunodeficiency virus type 1 group M subtype B, UniProt P12497, A1275T); experiment: HTRF-based integration assay against drug-resistant IN; assay type: biochemical
HIV-1 IN H171T = HIV-1 IN H171T (Human immunodeficiency virus type 1 group M subtype B, UniProt P12497, H1318T); experiment: as above; assay type: biochemical
HIV-1 IN G140S/Q148H = HIV-1 IN G140S/Q148H (Human immunodeficiency virus type 1 group M subtype B, UniProt P12497, G1287S/Q1295H); experiment: as above; assay type: biochemical
HIV-1 = conditions: reported in the literature; ref [30],[41],[58],[60]−[69]; cited from earlier work

## CC(C)(C)OC(=O)N1CCC(C(=O)N[C@@H](Cc2ccc3ccccc3c2)C(=O)O)(c2ccccc2)CC1 [Compound 14e]
HIV-1 IN (WT); IC50, inhibitory activity against IN, Table 2, WT IN
  IC50: 90.4 ± 4.72 µM
HIV-1 IN (WT); IN catalytic activity in vitro, relative to 12
  fold higher potency than compound 12: fourfold
HIV-1 IN A128T
  IC50: 86.8 ± 2.98 µM
HIV-1 IN H171T
  IC50: 114 ± 9.79 µM
HIV-1 IN G140S/Q148H
  IC50: 103 ± 3.12 µM

## Cc1nc2c(c(C)c(C)n2Cc2cnn(C)c2)c(-c2ccc(Cl)cc2)c1[C@H](OC(C)(C)C)C(=O)O [STP0404]
HIV-1
  selectivity against HIV-1 (therapeutic index): > 24,000
